Results taken from ChEMBL document CHEMBL4184148 (Bioorg Med Chem Lett, 2017).

How the values were obtained:
[1] = biological target: Macrophage colony-stimulating factor 1 receptor (Homo sapiens) (UniProt P07333); assay: Binding affinity to wild-type human partial length autoinhibited CSF1R (Y538 to S939 residues) expressed in HEK293 cells at 1 uM by Kinomescan method relative to control; assay type: cell-based; set-up: scale not given: the % may be the effect or the level left
[2] = biological target: Serine/threonine-protein kinase N2 (Homo sapiens) (UniProt Q16513); assay: Binding affinity to wild-type human partial length PKN2 (E634 to C984 residues) expressed in Escherichia coli BL21 at 1 uM by Kinomescan method relative to control
[3] = biological target: Microtubule-associated serine/threonine-protein kinase 1 (Homo sapiens) (UniProt Q9Y2H9); assay: Binding affinity to wild-type human partial length MAST1 (S346 to V730 residues) expressed in HEK293 cells at 1 uM by Kinomescan method relative to control; assay type: cell-based
Microtubule-associated serine/threonine-protein kinase 1 (Homo sapiens), sequence (Q9Y2H9 whole entry, looked up, the tested form may be a part): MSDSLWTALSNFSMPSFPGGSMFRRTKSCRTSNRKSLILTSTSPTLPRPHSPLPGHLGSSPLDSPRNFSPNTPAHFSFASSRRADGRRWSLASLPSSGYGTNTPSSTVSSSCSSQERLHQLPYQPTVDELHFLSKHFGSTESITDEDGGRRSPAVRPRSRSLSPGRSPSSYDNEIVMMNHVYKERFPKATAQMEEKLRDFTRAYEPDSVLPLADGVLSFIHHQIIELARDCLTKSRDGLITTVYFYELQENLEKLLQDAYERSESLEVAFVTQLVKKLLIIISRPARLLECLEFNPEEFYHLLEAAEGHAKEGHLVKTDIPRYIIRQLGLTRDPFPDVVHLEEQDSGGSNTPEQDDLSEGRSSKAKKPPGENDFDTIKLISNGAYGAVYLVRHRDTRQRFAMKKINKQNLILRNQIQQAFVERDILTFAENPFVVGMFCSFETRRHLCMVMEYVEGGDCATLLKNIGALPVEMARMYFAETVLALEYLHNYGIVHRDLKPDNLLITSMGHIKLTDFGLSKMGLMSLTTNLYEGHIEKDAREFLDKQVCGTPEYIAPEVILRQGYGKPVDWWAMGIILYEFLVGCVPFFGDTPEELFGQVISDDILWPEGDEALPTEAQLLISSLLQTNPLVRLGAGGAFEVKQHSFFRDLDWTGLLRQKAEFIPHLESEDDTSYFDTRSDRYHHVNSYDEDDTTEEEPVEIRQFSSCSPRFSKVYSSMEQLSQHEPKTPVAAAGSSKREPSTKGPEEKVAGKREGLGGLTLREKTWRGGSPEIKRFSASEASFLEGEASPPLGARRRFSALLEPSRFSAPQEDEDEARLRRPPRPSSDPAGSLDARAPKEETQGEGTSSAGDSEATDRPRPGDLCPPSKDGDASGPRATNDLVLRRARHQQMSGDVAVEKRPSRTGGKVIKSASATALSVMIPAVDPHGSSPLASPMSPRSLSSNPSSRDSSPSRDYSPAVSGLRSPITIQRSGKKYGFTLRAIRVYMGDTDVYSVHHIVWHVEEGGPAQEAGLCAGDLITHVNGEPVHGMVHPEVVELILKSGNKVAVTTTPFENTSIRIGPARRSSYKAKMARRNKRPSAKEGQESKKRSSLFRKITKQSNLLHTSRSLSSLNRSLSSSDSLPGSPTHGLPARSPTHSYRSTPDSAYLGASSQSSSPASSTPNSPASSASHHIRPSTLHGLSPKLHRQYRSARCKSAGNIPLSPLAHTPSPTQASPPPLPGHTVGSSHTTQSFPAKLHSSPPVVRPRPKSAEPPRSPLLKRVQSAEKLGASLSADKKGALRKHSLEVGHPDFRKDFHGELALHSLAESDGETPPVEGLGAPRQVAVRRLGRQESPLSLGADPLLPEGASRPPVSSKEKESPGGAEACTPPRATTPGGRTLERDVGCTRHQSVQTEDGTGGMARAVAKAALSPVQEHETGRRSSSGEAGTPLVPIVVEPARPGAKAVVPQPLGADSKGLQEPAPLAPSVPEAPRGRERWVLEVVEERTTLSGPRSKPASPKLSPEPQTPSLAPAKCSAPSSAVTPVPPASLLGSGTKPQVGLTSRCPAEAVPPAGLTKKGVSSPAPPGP

[4] = biological target: Myotonin-protein kinase (Homo sapiens) (UniProt Q09013); assay: Binding affinity to wild-type human partial length DMPK (V47 to V415 residues) expressed in Escherichia coli BL21 at 1 uM by Kinomescan method relative to control
Myotonin-protein kinase (Homo sapiens), sequence (Q09013 whole entry, the tested form may be a part): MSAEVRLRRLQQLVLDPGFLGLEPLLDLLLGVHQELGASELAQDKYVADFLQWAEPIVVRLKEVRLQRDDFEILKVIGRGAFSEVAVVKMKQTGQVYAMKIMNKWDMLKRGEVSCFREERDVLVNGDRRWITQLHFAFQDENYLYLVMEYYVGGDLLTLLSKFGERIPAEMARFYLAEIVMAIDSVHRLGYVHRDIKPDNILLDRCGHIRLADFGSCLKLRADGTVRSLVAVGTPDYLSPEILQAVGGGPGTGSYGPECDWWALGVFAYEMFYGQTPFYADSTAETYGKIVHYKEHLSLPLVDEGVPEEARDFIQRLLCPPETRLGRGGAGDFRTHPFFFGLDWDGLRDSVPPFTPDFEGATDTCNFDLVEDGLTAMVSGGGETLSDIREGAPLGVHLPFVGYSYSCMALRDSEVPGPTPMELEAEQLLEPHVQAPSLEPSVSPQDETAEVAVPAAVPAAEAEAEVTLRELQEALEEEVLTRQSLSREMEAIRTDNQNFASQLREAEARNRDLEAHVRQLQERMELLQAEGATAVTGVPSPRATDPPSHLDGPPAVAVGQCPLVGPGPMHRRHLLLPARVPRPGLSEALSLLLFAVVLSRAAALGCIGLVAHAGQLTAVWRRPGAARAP

[5] = biological target: Ribosomal protein S6 kinase alpha-6 (Homo sapiens) (UniProt Q9UK32); assay: Binding affinity to wild-type human partial length N-terminal RSK4 kinase domain 1 (M1 to E397 residues) expressed in HEK293 cells at 1 uM by Kinomescan method relative to control; assay type: cell-based
[6] = biological target: Serine/threonine-protein kinase haspin (Homo sapiens) (UniProt Q8TF76); assay: Binding affinity to wild-type human partial length HASPIN (I452 to K798 residues) expressed in HEK293 cells at 1 uM by Kinomescan method relative to control; assay type: cell-based
[7] = biological target: Phosphatidylinositol 4,5-bisphosphate 3-kinase catalytic subunit alpha isoform (Homo sapiens) (UniProt P42336); assay: Binding affinity to wild-type human partial length PIK3CA (R108 to N1068 residues) expressed in HEK293 cells at 1 uM by Kinomescan method relative to control; assay type: cell-based
Phosphatidylinositol 4,5-bisphosphate 3-kinase catalytic subunit alpha isoform (Homo sapiens), sequence (P42336 whole entry, the tested form may be a part, canonical isoform): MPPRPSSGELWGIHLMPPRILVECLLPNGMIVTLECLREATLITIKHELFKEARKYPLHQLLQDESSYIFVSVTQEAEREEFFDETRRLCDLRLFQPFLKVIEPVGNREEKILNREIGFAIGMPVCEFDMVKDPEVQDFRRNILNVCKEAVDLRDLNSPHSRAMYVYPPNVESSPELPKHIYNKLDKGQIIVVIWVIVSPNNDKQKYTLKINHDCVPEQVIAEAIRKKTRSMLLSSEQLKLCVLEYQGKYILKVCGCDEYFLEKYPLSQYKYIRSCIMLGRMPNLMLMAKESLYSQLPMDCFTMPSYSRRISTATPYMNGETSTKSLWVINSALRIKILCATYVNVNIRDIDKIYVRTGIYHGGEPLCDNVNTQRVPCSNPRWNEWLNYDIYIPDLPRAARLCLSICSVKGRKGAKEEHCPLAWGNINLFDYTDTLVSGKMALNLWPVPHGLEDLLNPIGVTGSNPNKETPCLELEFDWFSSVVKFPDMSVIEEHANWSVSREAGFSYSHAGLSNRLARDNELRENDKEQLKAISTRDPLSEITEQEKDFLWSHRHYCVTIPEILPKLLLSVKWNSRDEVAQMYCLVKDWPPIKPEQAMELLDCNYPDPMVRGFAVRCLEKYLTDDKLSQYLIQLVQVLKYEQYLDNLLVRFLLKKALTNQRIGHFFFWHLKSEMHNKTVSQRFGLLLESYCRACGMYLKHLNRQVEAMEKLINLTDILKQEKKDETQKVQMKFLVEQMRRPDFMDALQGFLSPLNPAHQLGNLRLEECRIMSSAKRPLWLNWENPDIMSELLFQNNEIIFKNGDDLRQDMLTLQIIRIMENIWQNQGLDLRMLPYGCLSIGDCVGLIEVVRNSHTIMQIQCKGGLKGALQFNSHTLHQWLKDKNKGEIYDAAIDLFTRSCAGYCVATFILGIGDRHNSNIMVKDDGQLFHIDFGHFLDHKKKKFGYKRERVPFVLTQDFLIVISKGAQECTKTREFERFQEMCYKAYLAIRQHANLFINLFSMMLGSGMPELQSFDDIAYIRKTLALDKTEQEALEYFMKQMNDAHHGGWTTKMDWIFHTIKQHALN

[8] = biological target: Myosin light chain kinase family member 4 (Homo sapiens) (UniProt Q86YV6); assay: Binding affinity to wild-type human partial length MYLK4 (V79 to S380 residues) expressed in Escherichia coli BL21 at 1 uM by Kinomescan method relative to control
[9] = biological target: Insulin-like growth factor 1 receptor (Homo sapiens) (UniProt P08069); assay: Binding affinity to wild-type human partial length IGF1R (L972 to D1294 residues) expressed in Escherichia coli BL21 at 1 uM by Kinomescan method relative to control
[10] = biological target: Transient receptor potential cation channel subfamily M member 6 (Homo sapiens) (UniProt Q9BX84); assay: Binding affinity to wild-type human partial length TRPM6 (Q1723 to I1998 residues) expressed in HEK293 cells at 1 uM by Kinomescan method relative to control; assay type: cell-based
[11] = biological target: Activin receptor type-1-like (Homo sapiens) (UniProt P37023); assay: Binding affinity to wild-type human ACVRL1 (L164 to Q503 residues) expressed in Escherichia coli BL21 at 1 uM by Kinomescan method relative to control
[12] = system: Tyrosine-protein kinase ABL1 (Homo sapiens), P00519 [F317L]; assay: Binding affinity to human non-phosphorylated ABL1 F317L mutant (S229 to K512 residues) expressed in HEK293 cells at 1 uM by Kinomescan method relative to control; assay type: cell-based
[13] = biological target: Dual specificity mitogen-activated protein kinase kinase 6 (Homo sapiens) (UniProt P52564); assay: Binding affinity to wild-type human partial length MEK6 (K36 to D334 residues) expressed in Escherichia coli BL21 at 1 uM by Kinomescan method relative to control
[14] = biological target: Serine/threonine-protein kinase OSR1 (Homo sapiens) (UniProt O95747); assay: Binding affinity to wild-type human full length OSR1 (M1 to S527 residues) expressed in HEK293 cells at 1 uM by Kinomescan method relative to control; assay type: cell-based
Serine/threonine-protein kinase OSR1 (Homo sapiens), sequence (O95747 2-527 limits assumed): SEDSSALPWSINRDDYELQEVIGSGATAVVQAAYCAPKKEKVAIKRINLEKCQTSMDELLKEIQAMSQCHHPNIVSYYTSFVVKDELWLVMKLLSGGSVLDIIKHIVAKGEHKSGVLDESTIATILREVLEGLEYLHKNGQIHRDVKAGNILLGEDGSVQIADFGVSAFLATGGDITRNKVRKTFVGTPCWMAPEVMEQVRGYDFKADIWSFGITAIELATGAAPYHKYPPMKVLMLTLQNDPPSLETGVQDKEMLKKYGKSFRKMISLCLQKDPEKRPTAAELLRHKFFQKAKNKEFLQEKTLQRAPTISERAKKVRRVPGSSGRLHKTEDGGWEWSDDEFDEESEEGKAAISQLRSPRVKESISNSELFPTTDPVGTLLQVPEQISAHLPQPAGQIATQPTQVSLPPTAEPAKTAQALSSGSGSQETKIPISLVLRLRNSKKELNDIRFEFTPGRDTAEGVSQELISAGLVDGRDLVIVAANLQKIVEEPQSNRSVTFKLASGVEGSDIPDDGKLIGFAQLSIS
In short: (§1)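 Kinome-wide competition binding panel run by an outside provider, with each compound tested at a single concentration. Activity is read against the kinase panel.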

[15] = biological target: Serine/threonine-protein kinase PLK3 (Homo sapiens) (UniProt Q9H4B4); assay: Binding affinity to wild-type human partial length PLK3 (A42 to L334 residues) expressed in HEK293 cells at 1 uM by Kinomescan method relative to control; assay type: cell-based
[16] = biological target: Angiopoietin-1 receptor (Homo sapiens) (UniProt Q02763); assay: Binding affinity to wild-type human partial length TIE2 (N804 to T1112 residues) expressed in Escherichia coli BL21 at 1 uM by Kinomescan method relative to control
[17] = biological target: Tyrosine-protein kinase Srms (Homo sapiens) (UniProt Q9H3Y6); assay: Binding affinity to wild-type human partial length SRMS (L208 to P488 residues) expressed in HEK293 cells at 1 uM by Kinomescan method relative to control; assay type: cell-based
[18] = biological target: Serine/threonine-protein kinase BRSK1 (Homo sapiens) (UniProt Q8TDC3); assay: Binding affinity to wild-type human partial length BRSK1 (M1 to E754 residues) expressed in Escherichia coli BL21 at 1 uM by Kinomescan method relative to control
[19] = biological target: Mitogen-activated protein kinase kinase kinase 11 (Homo sapiens) (UniProt Q16584); assay: Binding affinity to wild-type human partial length MLK3 (I77 to W399 residues) expressed in Escherichia coli BL21 at 1 uM by Kinomescan method relative to control
[20] = biological target: Serine/threonine-protein kinase PLK4 (Homo sapiens) (UniProt O00444); assay: Binding affinity to wild-type human partial length PLK4 (M1 to S273 residues) expressed in HEK293 cells at 1 uM by Kinomescan method relative to control; assay type: cell-based
[21] = biological target: Phosphorylase b kinase gamma catalytic chain, skeletal muscle/heart isoform (Homo sapiens) (UniProt Q16816); assay: Binding affinity to wild-type human full length PHKG1 (M1 to Y387 residues) expressed in Escherichia coli BL21 at 1 uM by Kinomescan method relative to control; in short: as §1
Phosphorylase b kinase gamma catalytic chain, skeletal muscle/heart isoform (Homo sapiens), sequence (Q16816 whole entry, looked up, the tested form may be a part, canonical isoform): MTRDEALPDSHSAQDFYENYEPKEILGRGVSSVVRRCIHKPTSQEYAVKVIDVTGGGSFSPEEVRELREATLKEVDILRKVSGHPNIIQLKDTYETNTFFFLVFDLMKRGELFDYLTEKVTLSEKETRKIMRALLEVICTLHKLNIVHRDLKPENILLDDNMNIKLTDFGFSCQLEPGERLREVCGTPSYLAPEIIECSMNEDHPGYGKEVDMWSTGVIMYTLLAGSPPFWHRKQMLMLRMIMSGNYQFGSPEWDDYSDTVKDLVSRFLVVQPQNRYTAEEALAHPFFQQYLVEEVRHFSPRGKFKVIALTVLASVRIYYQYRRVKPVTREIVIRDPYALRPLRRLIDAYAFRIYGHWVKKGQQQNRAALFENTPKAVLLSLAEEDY

[22] = biological target: Serine/threonine-protein kinase mTOR (Homo sapiens) (UniProt P42345); assay: Binding affinity to wild-type human partial length MTOR (L1382 to W2549 residues) expressed in HEK293 cells at 1 uM by Kinomescan method relative to control; assay type: cell-based
[23] = biological target: Serine/threonine-protein kinase WNK4 (Homo sapiens) (UniProt Q96J92); assay: Binding affinity to wild-type human partial length WNK4 (A31 to D461 residues) expressed in HEK293 cells at 1 uM by Kinomescan method relative to control; assay type: cell-based
[24] = biological target: Myosin light chain kinase 2, skeletal/cardiac muscle (Homo sapiens) (UniProt Q9H1R3); assay: Binding affinity to wild-type human partial length MYLK2 (D258 to K570 residues) expressed in Escherichia coli BL21 at 1 uM by Kinomescan method relative to control
[25] = biological target: Epithelial discoidin domain-containing receptor 1 (Homo sapiens) (UniProt Q08345); assay: Binding affinity to wild-type human partial length DDR1 (R565 to V876 residues) expressed in Escherichia coli BL21 at 1 uM by Kinomescan method relative to control
Epithelial discoidin domain-containing receptor 1 (Homo sapiens), sequence (Q08345 whole entry, the tested form may be a part): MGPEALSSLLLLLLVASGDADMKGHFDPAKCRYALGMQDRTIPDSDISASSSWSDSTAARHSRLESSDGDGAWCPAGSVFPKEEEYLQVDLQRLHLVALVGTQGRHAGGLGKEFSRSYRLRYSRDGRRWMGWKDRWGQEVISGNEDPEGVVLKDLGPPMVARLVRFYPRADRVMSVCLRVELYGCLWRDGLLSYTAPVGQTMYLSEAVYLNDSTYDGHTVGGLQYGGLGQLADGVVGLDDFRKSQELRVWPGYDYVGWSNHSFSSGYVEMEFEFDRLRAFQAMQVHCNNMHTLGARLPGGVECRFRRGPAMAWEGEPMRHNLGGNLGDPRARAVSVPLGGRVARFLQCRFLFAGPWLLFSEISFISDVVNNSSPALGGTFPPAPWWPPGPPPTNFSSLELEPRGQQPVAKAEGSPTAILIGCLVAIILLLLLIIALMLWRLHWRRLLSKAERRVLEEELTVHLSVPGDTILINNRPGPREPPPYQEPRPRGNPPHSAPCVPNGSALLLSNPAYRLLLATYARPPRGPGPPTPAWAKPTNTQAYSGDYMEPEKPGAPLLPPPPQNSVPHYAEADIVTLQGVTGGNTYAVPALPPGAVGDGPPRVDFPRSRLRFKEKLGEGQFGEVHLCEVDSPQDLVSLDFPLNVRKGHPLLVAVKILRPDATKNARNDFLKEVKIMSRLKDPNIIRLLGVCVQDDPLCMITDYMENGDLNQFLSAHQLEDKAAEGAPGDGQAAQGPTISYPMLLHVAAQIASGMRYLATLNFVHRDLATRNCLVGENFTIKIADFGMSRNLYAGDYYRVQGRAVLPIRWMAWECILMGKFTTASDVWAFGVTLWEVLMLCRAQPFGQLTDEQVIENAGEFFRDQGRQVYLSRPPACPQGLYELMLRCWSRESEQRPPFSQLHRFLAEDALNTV

| Structure (SMILES) | Activity [1] | Activity [2] | Activity [3] | Activity [4] | Activity [5] | Activity [6] | Activity [7] | Activity [8] | Activity [9] | Activity [10] | Activity [11] | Activity [12] | Activity [13] | Activity [14] | Activity [15] | Activity [16] | Activity [17] | Activity [18] | Activity [19] | Activity [20] | other results |
| --- | --- | --- | --- | --- | --- | --- | --- | --- | --- | --- | --- | --- | --- | --- | --- | --- | --- | --- | --- | --- | --- |
| CCC(=O)Nc1ccc(C(=O)Nc2ccc(Nc3ncc4c(n3)N(C)c3ccc(C)cc3C(=O)N4C)cc2)cc1 | 65% | 100% | 80% | 100% | 74% | 100% | 87% | 100% | 84% | 100% | 90% | 72% | 97% | 90% | 83% | 54% | 89% | 90% | 95% | 8.2% | Activity [21]: 88%; Activity [22]: 100%; Activity [23]: 85%; Activity [24]: 56%; Activity [25]: 86% |
| C=CC(=O)Nc1ccc(C(=O)Nc2ccc(Nc3ncc4c(n3)N(C)c3ccc(C)cc3C(=O)N4C)cc2)cc1 | 100% | 75% | 90% | 96% | 76% | 100% | 76% | 100% | 100% | 96% | 92% | 90% | 100% | 99% | 91% | 88% | 73% | 100% | 83% | 71% | Activity [21]: 99%; Activity [22]: 87%; Activity [23]: 99%; Activity [24]: 87%; Activity [25]: 92% |
